This note sets out measurements from ChEMBL document CHEMBL1125363, “Novel piperidine sigma receptor ligands as potential antipsychotic drugs” (J Med Chem, 1992).

The target in test [1] is Serotonin 2 (5-HT2) receptor (Mus musculus, UniProt Q02152+P34968+P35363). Nature of the test: In vitro binding affinity for serotonin 5-hydroxytryptamine (5-HT) 2 receptors. It counts as protein assay.
Test [2] concerns the target D(2) dopamine receptor (Mus musculus, UniProt P61168). Nature of the test: In vitro binding affinity towards dopamine receptor D2.
In test [3] the target is Sigma non-opioid intracellular receptor 1 (Mus musculus, UniProt O55242). Nature of the test: In vitro binding affinity for the mouse sigma opioid receptor.
Test [4] is filed under the species Mus musculus. Nature of the test: Oral potency tested by using anti-mescaline test. In kind it is functional. The gist of the method:
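Mice; mescaline was given to evoke hallucinogen-type behaviour, and the test compound was dosed orally to antagonise it. Potency is the ED50 in mg/kg po. Some ED50s are the average of three measurements.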

SMILES strings stand for the structures.

Sequence of D(2) dopamine receptor (P61168 whole entry): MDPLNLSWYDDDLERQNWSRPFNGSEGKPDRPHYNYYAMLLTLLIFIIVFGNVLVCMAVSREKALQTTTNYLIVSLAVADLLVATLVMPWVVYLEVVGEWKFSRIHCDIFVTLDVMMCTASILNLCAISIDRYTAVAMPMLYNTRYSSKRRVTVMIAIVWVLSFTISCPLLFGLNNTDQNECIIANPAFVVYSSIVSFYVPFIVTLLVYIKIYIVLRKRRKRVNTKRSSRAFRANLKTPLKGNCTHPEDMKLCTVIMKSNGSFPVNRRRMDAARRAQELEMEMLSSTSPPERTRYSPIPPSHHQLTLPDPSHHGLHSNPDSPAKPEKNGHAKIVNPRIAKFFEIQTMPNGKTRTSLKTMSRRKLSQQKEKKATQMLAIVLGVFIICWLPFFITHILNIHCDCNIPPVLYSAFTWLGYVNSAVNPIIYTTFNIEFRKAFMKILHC
Sequence of Sigma non-opioid intracellular receptor 1 (O55242 whole entry): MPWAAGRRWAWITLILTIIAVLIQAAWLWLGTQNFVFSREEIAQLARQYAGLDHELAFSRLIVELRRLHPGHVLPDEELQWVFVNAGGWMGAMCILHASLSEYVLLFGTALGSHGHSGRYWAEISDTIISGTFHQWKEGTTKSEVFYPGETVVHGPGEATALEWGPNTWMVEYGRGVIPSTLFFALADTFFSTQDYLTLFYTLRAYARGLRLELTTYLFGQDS

The term Ki denotes the equilibrium dissociation constant of an inhibitor or competing ligand from its target. A higher Ki goes with weaker binding. What is called IC50 is the concentration that inhibits the measured activity by half. In general, ED50 refers to the dose at which the effect has come halfway, by size or by number of responders. As for `O=C(CC1CCN(CCc2ccccc2)CC1)c1ccc(F)cc1`, the inhibition constant (Ki) in test [1] and in test [3] was 8 nM throughout. The molecule further showed a concentration for half-maximal inhibition (IC50) in test [2] of 42 nM. In test [4], this molecule registered an ED50 of 4.1 mg/kg.

For the molecule `O.O=C(CC1CCN(Cc2ccccc2)CC1)c1ccc(C(F)(F)F)cc1`, the results for the inhibition constant (Ki) in test [1] and in test [3] were above 1000 nM and 10 nM, respectively. In addition, the concentration for half-maximal inhibition (IC50) in test [2] is 4670 nM. Also, the ED50 in test [4] is above 10 mg/kg.

On to `COc1ccc(COCC2CCN(Cc3ccccc3)CC2)cc1.O=C(O)/C=C\C(=O)O`, for which the Ki in test [1] stood at 287 nM; in test [3], 3.5 nM. The molecule also gave an IC50 in test [2] of 26000 nM. This molecule also yielded a median effective dose (ED50) in test [4] above 30 mg/kg.

With `Fc1ccc(COCC2CCN(Cc3ccccc3)CC2)cc1.O=C(O)/C=C\C(=O)O`, the inhibition constant (Ki) in test [1] came out at 272 nM; in test [3], 2 nM. The IC50 in test [2] worked out at 3900 nM. Further, it took a dose of 14 mg/kg to reach the 50% effect level in test [4] (ED50).

Regarding `CS(=O)(=O)c1ccc(OCC2CCN(CC3CC3)CC2)cc1`, the Ki in test [1] came to 1135 nM; in test [3], 53 nM. In test [2], the half-inhibitory concentration (IC50) is above 10000 nM. In test [4], this molecule displayed an ED50 above 30 mg/kg.

`O=C(CC1CCN(CCc2ccc(C(F)(F)F)cc2)CC1)c1ccc(F)cc1`: the Ki in test [1] worked out at 3.3 nM; in test [3], 9 nM. For the same molecule, the IC50 in test [2] came to 10 nM. The molecule further showed an ED50 in test [4] below 10 mg/kg.

Consider `O.OCc1ccc(OCC2CCN(CC3CC3)CC2)cc1`, for which the Ki in test [1] was above 100 nM; in test [3], 35 nM. The molecule further gave an IC50 in test [2] above 10000 nM. Moreover, the ED50 in test [4] is above 30 mg/kg.

Take `O=S(=O)(CC1CCN(CCC2CC2)CC1)c1ccc(F)cc1`: the inhibition constant (Ki) in test [1] turned out to be 745 nM; in test [3] it was 28 nM. Besides, the IC50 in test [2] was above 10000 nM. Also, it took a dose of 6.4 mg/kg to reach the 50% effect level in test [4] (ED50).

Turning to `O.c1ccc2c(OCC3CCN(CC4CC4)CC3)ccnc2c1`, the Ki in test [1] is above 100 nM; in test [3], 50 nM. The same molecule returned an IC50 in test [2] of 4850 nM. In test [4], this molecule showed a 50% effective dose (ED50) of 19.2 mg/kg.

As to `O.O=C(O)/C=C\C(=O)O.c1ccc(CN2CCC(COc3cccnc3)CC2)cc1`, the results for the Ki in test [1] and in test [3] were above 10000 nM and 5 nM, respectively. The molecule also gave an IC50 in test [2] above 10000 nM. The molecule also showed an ED50 in test [4] above 30 mg/kg.

Consider `Fc1ccc(-c2ccc(OCC3CCN(CC4CC4)CC3)cc2)cc1`, for which the inhibition constant Ki in test [1] is 396 nM; in test [3] it was 83 nM. The half-maximal inhibitory concentration (IC50) in test [2] was above 10000 nM. The molecule also yielded a median effective dose (ED50) in test [4] below 30 mg/kg.

`c1ccc(OCC2CCN(CC3CC3)CC2)cc1`: the inhibition constant Ki in test [1] worked out at 53 nM; in test [3] it was 7 nM. In test [2], this molecule gave an IC50 of 3170 nM. Also, the median effective dose (ED50) in test [4] came to 30 mg/kg.

On to `c1cc2cc(OCC3CCN(CC4CC4)CC3)ccc2[nH]1`, for which the Ki in test [1] was 112 nM; in test [3], 34 nM. The half-inhibitory concentration (IC50) in test [2] was found to be 2350 nM. The 50% effective dose (ED50) in test [4] is below 30 mg/kg.

As to `Cl.Fc1ccc(COCC2CCN(CC3CCCCC3)CC2)cc1`, the inhibition constant Ki is 127 nM in test [1] and 3 nM in test [3]. Besides, the IC50 in test [2] is 3350 nM. Besides, in test [4], the median effective dose (ED50) was above 10 mg/kg.

Take `Cl.Fc1c(F)c(F)c(OCC2CCN(CC3CC3)CC2)c(F)c1F`: the Ki in test [1] came out at 3356 nM; in test [3], 10 nM. The IC50 in test [2] came to 5680 nM. Further, the 50% effective dose (ED50) in test [4] is 26.2 mg/kg.

On to `Cl.Fc1ccc(COCC2CCN(Cc3cccc4ccccc34)CC2)cc1`, for which the Ki is 25 nM in test [1] and 22 nM in test [3]. In test [2], this molecule came in with an IC50 of 219 nM. Also, the ED50 in test [4] stood at 12 mg/kg.

For `COC(=O)c1ccc(COCC2CCN(Cc3ccccc3)CC2)cc1.Cl.O`, the Ki in test [1] was above 10000 nM; in test [3] it was 15 nM. This molecule gave an IC50 in test [2] of 970 nM. For the same molecule, the ED50 in test [4] was above 30 mg/kg.

Take `Br.CC(C)(C)c1ccc(C(=O)CC2CCN(CC3CC3)CC2)cc1.O`: the inhibition constant (Ki) in test [1] is above 1000 nM; in test [3], 8 nM. In test [2], this molecule returned an IC50 of 1570 nM. The molecule also had an ED50 in test [4] above 30 mg/kg.
